Assay results published in ChEMBL document CHEMBL2434891, “Design, synthesis, and in vitro cancer cell growth inhibition evaluation and antimalarial testing of trioxanes installed in cyclic 2-enoate substructures” (Eur J Med Chem, 2013).
≈ marks a conversion by molar mass, not a printed value.

What was measured:
[1] = test system: HCC 2998; assay: Cytotoxicity against human HCC2998 cells after 72 hrs by SRB assay; format: functional; settings: HCC 2998, 72 h
[2] = test system: DMS-114; assay: Cytotoxicity against human DMS114 cells after 72 hrs by SRB assay; format: functional; settings: DMS-114, 72 h
[3] = test system: OVCAR-8; assay: Cytotoxicity against human OVCAR8 cells after 72 hrs by SRB assay; format: functional; settings: OVCAR-8, 72 h
[4] = test system: MDA-MB-231; assay: Cytotoxicity against human MDA-MB-231 cells after 72 hrs by SRB assay; format: functional; settings: MDA-MB-231, 72 h
[5] = test system: St-4; assay: Cytotoxicity against human St-4 cells after 72 hrs by SRB assay; format: functional; settings: St-4, 72 h
[6] = Cytotoxicity against human BSY1 cells after 72 hrs by SRB assay; format: functional; settings: BSY-1, 72 h
[7] = Cytotoxicity against human HBC4 cells after 72 hrs by SRB assay; format: functional; settings: HBC4, 72 h
[8] = test system: OVCAR-4; assay: Cytotoxicity against human OVCAR4 cells after 72 hrs by SRB assay; format: functional; settings: OVCAR-4, 72 h
[9] = Cytotoxicity against human MKN1 cells after 72 hrs by SRB assay; format: functional; settings: MKN-1, 72 h
[10] = test system: MCF7; assay: Cytotoxicity against human MCF7 cells after 72 hrs by SRB assay; format: functional; settings: MCF7, 72 h
[11] = Cytotoxicity against human HBC5 cells after 72 hrs by SRB assay; format: functional; settings: HBC5, 72 h
[12] = test system: PC-3; assay: Cytotoxicity against human PC3 cells after 72 hrs by SRB assay; format: functional; settings: PC-3, 72 h
[13] = test system: Plasmodium falciparum; assay: Antimalarial activity against erythrocytic stage of Plasmodium falciparum NF54 infected in RBC after 48 hrs by [3H]-hypoxanthine incorporation assay; format: functional, organism-based
[14] = test system: BALB/3T3; assay: Cytotoxicity against mouse BALB/3T3 cells after 72 hrs by SRB assay; format: cell-based; settings: BALB/3T3, 72 h
In short: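 Adherent cells grown at 37 °C and 5% CO2. A549 and HCT116 were in RPMI 1640/OptiMEM (50:50) with 5% FBS; BALB/3T3 in Dulbecco medium with 10% FBS and pyruvate. Seeded at 1×10^4/well 24 h before dosing, then 72 h at 10–0.01 µg/mL final. Fixed with cold 50% TCA, stained with 0.4% SRB, dye extracted in 10 mM Tris, read at 540 nm.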

[15] = test system: L6; assay: Cytotoxicity against rat L6 cells after 70 hrs by alamar blue assay; settings: L6, 70 h
[16] = read-out: LC50 (the source's name)
[17] = read-out: pLC50 (the source's name) (converted)

COc1ccc(C2O[C@]34CC(c5cccc(OC)c5)OC(=O)C3=C[C@@]2(C)OO4)cc1 (some centres undefined)
TGI [1]: 22 µM | GI50 ([1]; read-out: GI50): 6.3 µM | CC50 [1, 16]: 62 µM | TGI [2]: 20 µM | GI50 ([2]; read-out: GI50): 4.4 µM | CC50 [2, 16]: 95 µM | TGI [3]: 38 µM | GI50 ([3]; read-out: GI50): 9.4 µM | CC50 [3, 16]: 100 µM | TGI [4]: 18 µM | GI50 ([4]; read-out: GI50): 5.4 µM | CC50 [4, 16]: 51 µM | TGI [5]: 45 µM | GI50 ([5]; read-out: GI50): 18 µM | CC50 [5, 16]: 100 µM | TGI [6]: 17 µM | GI50 ([6]; read-out: GI50): 5 µM | CC50 [6, 16]: 46 µM | TGI [7]: 13 µM | GI50 ([7]; read-out: GI50): 3.7 µM | CC50 [7, 16]: 38 µM | TGI [8]: 11 µM | GI50 ([8]; read-out: GI50): 1.5 µM | CC50 [8, 16]: 42 µM | TGI [9]: 4.4 µM | GI50 ([9]; read-out: GI50): 2.1 µM | CC50 [9, 16]: 9.1 µM | TGI [10]: 29 µM | GI50 ([10]; read-out: GI50): 10 µM | CC50 [10, 16]: 87 µM | TGI [11]: 4.1 µM | GI50 ([11]; read-out: GI50): 1.9 µM | CC50 [11, 16]: 8.8 µM | TGI [12]: 27 µM | GI50 ([12]; read-out: GI50): 13 µM | CC50 [12, 16]: 56 µM

COc1ccc(C2O[C@]34CC(c5cccc(Cl)c5)OC(=O)C3=C[C@@]2(C)OO4)cc1 (some centres undefined)
TGI [1]: 30 µM | GI50 ([1]; read-out: GI50): 15 µM | CC50 [1, 16]: 62 µM | GI50 ([1]; read-out: pGI50 (converted)): 6.31 µM | CC50 [1, 17]: 61.7 µM | IC50 [13]: 1.38 µg/mL (≈ 3.33 µM) | TGI [2]: 36 µM | GI50 ([2]; read-out: GI50): 14 µM | CC50 [2, 16]: 92 µM | GI50 ([2]; read-out: pGI50 (converted)): 4.47 µM | CC50 [2, 17]: 95.5 µM | TGI [3]: 41 µM | GI50 ([3]; read-out: GI50): 12 µM | CC50 [3, 16]: 100 µM | GI50 ([3]; read-out: pGI50 (converted)): 9.33 µM | CC50 ([3]; read-out: pLC50 (converted)): > 100 µM | TGI [4]: 26 µM | GI50 ([4]; read-out: GI50): 12 µM | CC50 [4, 16]: 58 µM | GI50 ([4]; read-out: pGI50 (converted)): 5.37 µM | CC50 [4, 17]: 51.3 µM | TGI [5]: 47 µM | GI50 ([5]; read-out: GI50): 19 µM | CC50 [5, 16]: 100 µM | GI50 ([5]; read-out: pGI50 (converted)): 17.8 µM | CC50 ([5]; read-out: pLC50 (converted)): > 100 µM | TGI [6]: 26 µM | GI50 ([6]; read-out: GI50): 12 µM | CC50 [6, 16]: 57 µM | GI50 ([6]; read-out: pGI50 (converted)): 5.01 µM | CC50 [6, 17]: 46.8 µM | IC50 [14]: 8.97 µM | TGI [7]: 24 µM | GI50 ([7]; read-out: GI50): 11 µM | CC50 [7, 16]: 54 µM | GI50 ([7]; read-out: pGI50 (converted)): 3.72 µM | CC50 [7, 17]: 38 µM | TGI [8]: 24 µM | GI50 ([8]; read-out: GI50): 9.2 µM | CC50 [8, 16]: 59 µM | GI50 ([8]; read-out: pGI50 (converted)): 1.55 µM | CC50 [8, 17]: 41.7 µM | TGI [9]: 17 µM | GI50 ([9]; read-out: GI50): 4.5 µM | CC50 [9, 16]: 49 µM | GI50 ([9]; read-out: pGI50 (converted)): 2.09 µM | CC50 [9, 17]: 9.12 µM | TGI [10]: 27 µM | GI50 ([10]; read-out: GI50): 11 µM | CC50 [10, 16]: 69 µM | GI50 ([10]; read-out: pGI50 (converted)): 10 µM | CC50 [10, 17]: 87.1 µM | IC50 [15]: 0.46 µg/mL (≈ 1.11 µM) | TGI [11]: 8 µM | GI50 ([11]; read-out: GI50): 2.4 µM | CC50 [11, 16]: 44 µM | GI50 ([11]; read-out: pGI50 (converted)): 1.95 µM | CC50 [11, 17]: 8.71 µM | TGI [12]: 28 µM | GI50 ([12]; read-out: GI50): 15 µM | CC50 [12, 16]: 55 µM | GI50 ([12]; read-out: pGI50 (converted)): 13.2 µM | CC50 [12, 17]: 56.2 µM
